# ASAP1 inh – inhibitors of human ASAP1 ArfGAP activity; inhibition, % at 16.5 µM; actives 0.19% (n = 360,000); ASAP1-stimulated ARF1 GTP hydrolysis, GDP FP detection; Q9ULH1; in the data active = inhibition above about 25%;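 note: 0% = vehicle with enzyme and substrate and 100% = no enzyme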
# H9c2 protect – protects H9c2 cardiomyocytes from peroxide injury | H2O2 injury protection, ATPLite, 2 h | protection from H2O2 cell death, % at 20 µM | actives 0.63% (n = 360,000) | AID 588492;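 active = compounds giving at least 50% protection of heart cells from peroxide-induced death in the single-dose screen, raw or plate-pattern-corrected value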;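 note: 0% = DMSO wells with peroxide and 100% = DMSO wells without peroxide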
# Neddyl block – blocks human cullin neddylation | P61081+Q13564 | TR-FRET cullin neddylation, biochemical | inhibition, % at 25 µM | actives 0.58% (n = 360,000); in the data active = inhibition above about 36%
# Target sequence (P61081 whole entry, looked up): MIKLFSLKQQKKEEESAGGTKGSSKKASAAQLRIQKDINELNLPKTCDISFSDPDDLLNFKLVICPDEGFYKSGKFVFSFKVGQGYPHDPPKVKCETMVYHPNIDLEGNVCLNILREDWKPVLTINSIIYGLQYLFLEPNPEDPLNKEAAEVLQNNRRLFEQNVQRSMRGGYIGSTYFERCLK
# Target sequence (Q13564 whole entry, looked up): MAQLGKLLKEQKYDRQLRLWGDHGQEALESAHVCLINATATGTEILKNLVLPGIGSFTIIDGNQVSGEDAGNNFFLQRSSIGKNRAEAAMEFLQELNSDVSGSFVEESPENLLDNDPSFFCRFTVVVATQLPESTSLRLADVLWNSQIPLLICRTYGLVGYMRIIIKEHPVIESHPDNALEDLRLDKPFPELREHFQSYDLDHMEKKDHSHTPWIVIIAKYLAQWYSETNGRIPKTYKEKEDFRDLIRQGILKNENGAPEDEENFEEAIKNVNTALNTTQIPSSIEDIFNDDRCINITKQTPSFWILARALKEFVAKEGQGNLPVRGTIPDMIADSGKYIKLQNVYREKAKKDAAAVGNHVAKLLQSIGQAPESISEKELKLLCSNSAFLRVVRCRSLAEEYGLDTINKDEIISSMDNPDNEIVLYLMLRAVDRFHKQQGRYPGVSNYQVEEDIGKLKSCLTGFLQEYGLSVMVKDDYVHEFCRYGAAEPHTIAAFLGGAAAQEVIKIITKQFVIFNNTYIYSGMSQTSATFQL
# ARFGAP1 inh – inhibitors of rat ARFGAP1; Q62848; Arfgap1-stimulated ARF1 GTP hydrolysis, GDP FP detection; inhibition, % at 16.5 µM; actives 0.26% (n = 360,000);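 active = inhibition above a per-plate limit, mean inhibition of low control wells plus 3 SD, cut at about 25% in these data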;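 note: 0% = DMSO wells with enzyme and 100% = wells lacking Arfgap1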
#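 Replicates: Single well per compound | Assay system: Truncated rat Arfgap1 GAP domain | Control set: No-Arfgap1 wells (100%) versus DMSO full-reaction wells (0%) | Times: Enzyme reaction 120 min at 25 °C after 20 min preincubation | Reagent: Human ARF1(Δ1-17)-GTP substrate | Measured by: Tracer-displacement fluorescence polarization with EDTA stop, 620/688 nm | Measure: Percent inhibition of Arfgap1-stimulated GTP hydrolysis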
# Neddyl conf – cullin neddylation inhibition, confirmation; shares compounds with Neddyl block; TR-FRET cullin neddylation biochemical assay; calls only at 25 µM; actives 13% (n = 1,800); in the data active = inhibition above about 40%;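 note: neddylation substrate is the cullin 1 ring ligase complex with SKP2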
# * = called active by the depositor; i = inactive; x = no result shown; + = active, no number. An excerpt weighted towards active compounds, which were near 1.6% of everything screened.
SMILES,ASAP1 inh,H9c2 protect,Neddyl block,ARFGAP1 inh,Neddyl conf
Cc1[nH]c2ccc(C(=O)OCC(=O)Nc3cccc(S(N)(=O)=O)c3)cc2c1C,6.3,-8.9,45.0*,8.5,i
CCCCCCCCN1C(=O)[C@H](CC(=O)NCc2cccc3ccccc23)C[C@@]2(C(=O)OC)CC(C)(C)CC=C12,7.7,x,10.0,11.8,x
O=C(NCCO)c1ccc2c3n(nc2c1)-c1ccccc1CO3,-9.3,-28.1,34.8*,-5.7,i
Cc1ccc2nc(-c3cccc(Br)c3)c(Cc3ccsc3)n2c1,-9.8,x,x,23.8,x
CCOC(=O)C1(C)CCN1C(=O)c1ccccc1Br (stereo not drawn),5.7,3.6,-7.0,10.7,x
COc1cccc(/C=N/NC(=O)C(C)n2nc(C)c([N+](=O)[O-])c2C)c1O (stereo not drawn),-1.0,32.8,1.5,1.8,x
COC(=O)c1cc2c(c3c4cc(F)ccc4n(S(=O)(=O)c4ccc(OC)cc4)c13)C(=O)N(C)C2,-7.8,x,x,3.3,x
COc1ccccc1Cc1c(-c2cccc(Br)c2)nc2ccc(Cl)cn12,12.5,-5.1,0.7,-3.1,x
O=C(N/N=C/c1ccncc1)c1ccc(COc2cccc3cccnc23)cc1,11.8,63.8*,-1.7,-4.2,x
O=C(NCc1ccccc1)[C@H]1CCCN1C(=O)[C@H]1CCCN1C(=O)c1cccs1,-5.1,x,x,-12.6,x
CC(C)Oc1cc(F)ccc1-c1cc(C(=O)Nc2cccc(C(F)(F)F)c2)[nH]n1,1.9,-11.0,14.0,2.5,x
Cc1cc(C)n2nc(-c3cnn(C)c3C(F)(F)F)cc2n1,-1.5,2.6,42.0*,2.7,+
O=C(C(=O)N1CCN(S(=O)(=O)c2ccc(C(F)(F)F)cc2)CC1)c1cccc(C(F)(F)F)c1,-12.7,x,x,-3.3,x
CCOC(=O)C1CC(=NO)c2ccc(OC)c(OC)c2C1 (stereo not drawn),-4.8,-4.2,40.4*,4.9,i
CCCN(C(=O)CCc1cn(CCC)c2ccccc12)c1ccc(N(C)c2ccccn2)cc1,1.1,x,x,2.6,x
CCCC(C(=O)NCCC(C)C)N(Cc1ccccc1)C(=O)c1snc(C(N)=O)c1N (stereo not drawn),0.4,11.1,39.5*,-3.4,i
C=C(C)Cn1c(N(CCO)Cc2ccccc2)nc2c1c(=O)[nH]c(=O)n2C,20.8,9.1,-3.7,-2.3,x
O=C(N/N=C/c1c(O)n(-c2ccccc2Cl)c(=O)c2ccccc12)C1COc2ccccc2O1 (stereo not drawn),x,68.3*,48.1*,x,i
CN1CC[C@@H]2CN(S(=O)(=O)c3ccccc3)[C@H](c3ccccc3Br)C[C@@H]21,-11.8,x,x,5.2,x
COc1ccc(-c2cn3cccnc3n2)cc1NC(=O)c1cccs1,11.6,8.1,55.1*,-1.6,+
CCOC(=O)C1=C(C)NC(C)=C(C(=O)OCC)C1C(=O)OCC(=O)NC1CCCCC1,2.9,83.3*,39.3*,-19.0,i
Cc1c(C)c2ccc(OCC(=O)Nc3ccc(CN4CCOCC4)cc3)cc2oc1=O,6.5,2.1,52.2*,-9.1,i
O=C(C(=Cc1ccc(O)cc1)c1ccccc1)c1ccccc1,2.8,x,-4.5,23.2,x
Cc1ccc(-c2nn3c(C)nnc3s2)cc1NC(=O)c1ccc(-c2ccc(Cl)cc2Cl)o1,16.3,-20.5,x,13.7,x
Cc1ccc(/C=N/NC(=O)c2c(C)nc3ccc(Br)cn23)cc1,-6.8,10.7,-4.9,-1.7,x
SMILES,ASAP1 inh,H9c2 protect,Neddyl block,ARFGAP1 inh,Neddyl conf
CCc1ccc(-c2cc(C(=O)Nc3c(C)n(C)n(-c4ccccc4)c3=O)c3ccccc3n2)s1,x,25.9,41.3*,x,i
C/C(=N\NC(=O)CCCNc1ccc(C)cc1)c1ccccn1,-5.4,57.8*,5.1,12.8,x
COC(=O)c1cc2c(c3c4cc(OC)ccc4n(S(=O)(=O)c4ccccc4)c13)C(=O)N(C)C2,1.4,x,x,4.5,x
O=S(=O)(Nc1ccc(-c2cn3cccnc3n2)cc1)c1ccccc1,-0.2,4.2,x,-5.2,x
NC(=O)c1ncn([C@@H]2O[C@H](C(=O)Nc3ccc(Oc4ccccc4)nc3)[C@@H](O)[C@H]2O)n1,-12.9,x,x,-8.4,x
N#Cc1ccc2nc(-c3ccc(CN4CCC(n5cc(-c6ccccc6)[nH]c5=O)CC4)cc3)c(-c3ccccc3)nc2c1,8.9,x,x,-0.1,x
COc1cc([N+](=O)[O-])cc(/C=N/NC(=O)C(C)Nc2cccc3ccccc23)c1O (stereo not drawn),-6.5,40.0,-53.2,-3.0,x
COc1cccc(-c2cc3nc(C)cc(N4CCN(C(=O)c5ccoc5)CC4)n3n2)c1,5.4,31.5,46.9*,2.5,x
CCCCC1OC23CCCCC2C(C#N)(C#N)C1(C#N)C(=N)O3 (stereo not drawn),13.4,3.4,50.2*,0.4,x
Cc1cc(C(=O)N/N=C/c2c(CO)cnc(C)c2O)c2ccccc2n1,-5.1,55.3*,-19.6,10.1,x
O=C(/C=C/NNC(=O)c1ccc(Cl)cc1)c1ccccc1,2.0,30.0,4.4,-11.3,x
Cc1nn(C)cc1C(C)NC(=O)c1cc(COc2cccc3cnccc23)on1 (stereo not drawn),7.6,-4.1,41.3*,5.7,+
CCOC(=O)CN1C(=O)[C@]2(OCCC=C[C@H]2C)c2c(Br)cccc21,-4.0,x,x,-4.1,x
COc1ccc(Cl)c2sc(NC(=O)C3=COCCO3)nc12,-4.4,-0.4,42.0*,9.2,i
COCCNC(=O)CSc1ccc(-c2nc3ccccc3[nH]2)cn1,-5.3,0.9,49.0*,-4.0,+
CCCCCCCCN1C(=O)[C@H](CC(=O)NCc2cccc3ccccc23)C[C@@]2(C(=O)OCC)CCCC=C12,0.8,x,-4.5,-15.5,x
N#Cc1cc(O)c(-n2nnc3ccccc32)cc1C#N,5.1,-9.7,39.1*,13.4,i
COc1ccc(C2SCC(C(=O)O)N2C(C)=O)cc1OC (stereo not drawn),-1.9,-3.7,-2.2,26.8*,x
COc1cccc(/C=N/NC(=O)CSc2ccccc2C)c1OC,16.8,-3.1,34.4,10.3,x
CCCCn1c(=NC(=O)c2ccc3c(c2)OCO3)c(C#N)cc2c(=O)n3cccc(C)c3nc21,-13.2,22.0,54.9*,-4.1,i
O=C(O)c1cccc(C(=O)c2cccc(C(=O)O)c2)c1,-3.0,5.0,-5.5,4.3,x
Oc1cnc2ccccc2c1CN1CCOCC1,-1.0,-6.9,41.5*,-11.0,i
O=C(COC(=O)CCc1nc2ccccc2c(=O)[nH]1)Nc1c(Cl)cccc1C(F)(F)F,0.0,52.1*,3.8,-10.0,x
COc1ccc2oc(C(=O)OCC(=O)Nc3ccc(OC)c(S(N)(=O)=O)c3)c(C)c2c1,-3.1,6.3,53.4*,3.1,x
Cc1ccc(S(=O)(=O)[N-]c2nc3ccccc3nc2-n2cc[n+](CCC(C)C)c2)cc1,6.3,-9.0,44.2*,-0.9,i
Cc1cc(F)ccc1S(=O)(=O)Nc1ccccc1C(=O)NCc1ccccn1,9.8,1.3,44.9*,11.5,i
COc1cccc(C(O)c2nc(-c3cc4ccccc4o3)cs2)c1 (stereo not drawn),15.3,-8.6,-34.2,12.0,x
Cc1cc(Br)cn2c(Cc3ccsc3)c(-c3ccc(Cl)cc3)nc12,x,-2.9,-19.9,x,x
